Data taken from ChEMBL document CHEMBL2434884, “Natural product derived antiprotozoal agents: synthesis, biological evaluation, and structure-activity relationships of novel chromene and chromane derivatives” (J Med Chem, 2013).

What was measured:
Leishmania tarentolae [1] = assay: Antiprotozoal activity against promastigote form of Leishmania tarentolae P10 assessed as parasite growth inhibition after 48 hrs by MTT assay; type: functional, organism-based; details: P10, 48 h
In short: (§1)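 Promastigotes of nonpathogenic lizard-infecting L. tarentolae strain P10, cultured in hemin-supplemented BHI medium; IC50 determined.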

L6 = assay: Cytotoxicity against rat L6 cells; type: cell-based
In short: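 L6 rat skeletal myoblasts; cytotoxicity IC50 determined at the Swiss Tropical and Public Health Institute by an earlier standard protocol.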

Plasmodium falciparum [2] = assay: Antiprotozoal activity against chloroquine/pyrimethamine-resistant erythrocytic form of Plasmodium falciparum K1 assessed as parasite growth inhibition; type: functional, organism-based
[3] = Selectivity index, ratio of IC50 for rat L6 cells to ratio of IC50 for chloroquine/pyrimethamine-resistant erythrocytic form of Plasmodium falciparum K1; type: toxicity, cell-based; details: read-out: Selectivity Index
Plasmodium falciparum [4] = assay: Potency index, ratio of chloroquine IC50 to compound IC50 for chloroquine/pyrimethamine-resistant erythrocytic form of Plasmodium falciparum K1; type: functional
[5] = system: Trypanosoma brucei rhodesiense; assay: Antiprotozoal activity against trypomastigote form of Trypanosoma brucei rhodesiense STIB 900 assessed as parasite growth inhibition; type: functional, organism-based
[6] = Selectivity index, ratio of IC50 for rat L6 cells to ratio of IC50 for trypomastigote form of Trypanosoma brucei rhodesiense STIB 900; type: toxicity, cell-based; details: read-out: Selectivity Index
Leishmania donovani [7] = assay: Antiprotozoal activity against axenic amastigote form of Leishmania donovani MHOM/ET/67/L82 assessed as parasite growth inhibition; type: functional, organism-based
Trypanosoma cruzi [8] = assay: Antiprotozoal activity against intracellular amastigote form of Trypanosoma cruzi Tulahuen C4 assessed as parasite growth inhibition; type: functional, organism-based
[9] = Selectivity index, ratio of IC50 for rat L6 cells to ratio of IC50 for axenic amastigote form of Leishmania donovani MHOM/ET/67/L82; type: toxicity, cell-based; details: read-out: Selectivity Index
Leishmania tarentolae [10] = assay: Antiprotozoal activity against Leishmania tarentolae assessed as parasite growth inhibition; type: functional, organism-based; in short: as §1
Trypanosoma cruzi [11] = assay: Antiprotozoal activity against Trypanosoma cruzi assessed as parasite growth inhibition; type: functional, organism-based
In short: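 T. cruzi intracellular amastigote stage, Tulahuen C4 strain; assayed at the Swiss Tropical and Public Health Institute by an earlier standard protocol.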

Leishmania donovani [12] = assay: Antiprotozoal activity against Leishmania donovani assessed as parasite growth inhibition

| Compound | IC50 (Leishmania tarentolae [1]) [µM] | IC50 (L6) [µM] | IC50 (Plasmodium falciparum [2]) [nM] | selectivity ratio [3] | Ratio IC50 (Plasmodium falciparum [4]) | IC50 [5] [µM] | selectivity ratio [6] | IC50 (Leishmania donovani [7]) [µM] | IC50 (Trypanosoma cruzi [8]) [µM] | selectivity ratio [9] | IC50 (Leishmania tarentolae [10]) [nM] | IC50 (Trypanosoma cruzi [11]) [nM] | IC50 (Leishmania donovani [12]) [nM] |
| --- | --- | --- | --- | --- | --- | --- | --- | --- | --- | --- | --- | --- | --- |
| CC(NCc1ccccc1)c1cc2c(cc1O)OC(C)(C)C=C2 (stereo not drawn) | 12.4 | 109 | 20 | 6760 | 10 | 6.18 | 17.7 |  |  |  |  |  |  |
| COc1cc2c(cc1C(C)N[C@@H](C)c1ccccc1)C=CC(C)(C)O2 (stereo partly drawn) | 9.01 | 16.5 | 370 | 44.4 |  | 5.1 | 3.23 |  |  |  |  |  |  |
| COc1cc2c(cc1C(C)NCCCCc1ccccc1)C=CC(C)(C)O2 (stereo not drawn) | 0.77 | 4.73 | 1410 | 3.35 |  | 3.15 | 1.5 | 71.7 | 4.19 | 0.07 |  |  |  |
| COc1cc2c(cc1C(C)N1CCCC1)C=CC(C)(C)O2 (stereo not drawn) | 18.6 | 177 | 16400 | 10.8 |  | 41.1 | 4.31 | 270 | 68.2 | 0.66 |  |  |  |
| COc1cc2c(cc1C(C)NCCc1ccccc1)CCC(C)(C)O2 (stereo not drawn) | 126 | 14.5 | 2490 | 5.8 |  | 4.15 | 3.48 | 1.73 | 12.1 | 8.4 |  |  |  |
| COc1cc2c(cc1C(C)NCCCc1ccccc1)C=CC(C)(C)O2 (stereo not drawn) | 0.22 | 1.08 | 850 | 1.27 |  | 1.03 | 1.05 | 101 | 13.6 | 0.01 |  |  |  |
| COc1cc2c(cc1C(C)NC/C=C/c1ccccc1)C=CC(C)(C)O2 (stereo not drawn) | 3.26 | 14.6 | 4410 | 3.32 |  | 5.84 | 2.5 | 62.4 | 8.13 | 0.23 |  |  |  |
| CC(NCCCc1ccccc1)c1cc2c(cc1O)OC(C)(C)C=C2 (stereo not drawn) | 6.2 | 27 | 10 | 1820 | 25 | 5.31 | 5.08 |  |  |  |  |  |  |
| COc1cc2c(cc1C(C)N[C@H](C)c1ccccc1)C=CC(C)(C)O2 (stereo partly drawn) | 8.61 | 15.9 | 720 | 22.1 |  | 2.02 | 7.85 |  |  |  |  |  |  |
| COc1cc2c(cc1C(C)NCCc1ccccc1)C=CC(C)(C)O2 (stereo not drawn) | 1.04 | 15.4 | 2420 | 6.34 |  | 2.22 | 6.93 | 127 | 9.1 | 0.12 |  |  |  |
| COc1ccc(CNC(C)c2cc3c(cc2OC)OC(C)(C)C=C3)cc1 (stereo not drawn) | 9.8 | 14.9 | 930 | 16 |  | 2.42 | 6.13 | 225 | 33.1 | 0.07 |  |  |  |
| COc1cc2c(cc1C(C)OCCc1ccccc1)C=CC(C)(C)O2 (stereo not drawn) | 1.17 | 123 | 59900 | 2.08 |  | 180 | 0.69 | 63.5 | 56.7 | 1.9 |  |  |  |
| CCCCNC(C)c1cc2c(cc1OC)OC(C)(C)CC2 (stereo not drawn) |  | 59 | 3220 | 18.3 |  | 7.82 | 7.54 | 10.8 | 38.4 | 5.5 |  |  |  |
| C/C=C(/C)C(=O)OC(C)c1cc2c(cc1OC)OC(C)(C)C=C2 (stereo not drawn) | 21.3 | 139 | 18900 | 7.35 |  | 157 | 0.89 | 46.2 | 61.4 | 3 |  |  |  |
| COc1cc2c(cc1C(C)N(C)CCCc1ccccc1)C=CC(C)(C)O2 (stereo not drawn) | 9.01 | 16.3 | 1240 | 13.5 |  | 3.17 | 5.12 | 84.3 | 9.17 | 0.19 |  |  |  |
| CCNC(C)c1cc2c(cc1OC)OC(C)(C)C=C2 (stereo not drawn) | 8.76 | 176 | 8120 | 22 |  | 22.8 | 7.71 | 365 | 91.5 | 0.48 |  |  |  |

| Compound | IC50 (Leishmania tarentolae [1]) [µM] | IC50 (L6) [µM] | IC50 (Plasmodium falciparum [2]) [nM] | selectivity ratio [3] | Ratio IC50 (Plasmodium falciparum [4]) | IC50 [5] [µM] | selectivity ratio [6] | IC50 (Leishmania donovani [7]) [µM] | IC50 (Trypanosoma cruzi [8]) [µM] | selectivity ratio [9] | IC50 (Leishmania tarentolae [10]) [nM] | IC50 (Trypanosoma cruzi [11]) [nM] | IC50 (Leishmania donovani [12]) [nM] |
| --- | --- | --- | --- | --- | --- | --- | --- | --- | --- | --- | --- | --- | --- |
| COc1cc2c(cc1C(C)OCc1ccccc1)C=CC(C)(C)O2 (stereo not drawn) | 1.53 | 43.9 | 9480 | 4.64 |  | 76.1 | 0.58 | 21.2 | 45 | 2.1 |  |  |  |
| COc1cc2c(cc1C(C)NCc1ccccc1)C=CC(C)(C)O2 (stereo not drawn) | 2.4 | 21 | 640 | 32.8 |  | 2.38 | 8.83 | 159 | 33.9 | 0.13 |  |  |  |
| COc1cc2c(cc1C(C)N1CCOCC1)C=CC(C)(C)O2 (stereo not drawn) | 12.4 | 157 | 9920 | 15.9 |  | 96.2 | 1.63 | 148 | 110 | 1.06 |  |  |  |
| N=C(N)c1ccc(OCCCCCOc2ccc(C(=N)N)cc2)cc1 [PENTAMIDINE] |  |  |  |  |  |  |  |  |  |  | 30 |  |  |
| CCCCNC(C)c1cc2c(cc1OC)OC(C)(C)C=C2 (stereo not drawn) | 6.25 | 52.5 | 4180 | 12.6 |  | 8.19 | 6.41 |  | 25.2 |  |  |  |  |
| CCN(CC)CCCC(C)NC(C)c1cc2c(cc1OC)OC(C)(C)C=C2 (stereo not drawn) | 3.24 | 41.9 | 2390 | 17.5 |  | 1.86 | 22.5 |  | 35.5 |  |  |  |  |
| COc1cc2c(cc1C(C)NCC1CCCCC1)C=CC(C)(C)O2 (stereo not drawn) | 0.65 | 14.5 | 2460 | 5.88 |  | 2.16 | 6.69 | 139 | 12.9 | 0.1 |  |  |  |
| COc1cc2c(cc1C(C)NC(=O)/C=C/c1ccccc1)C=CC(C)(C)O2 (stereo not drawn) | 1.78 | 107 |  |  |  | 35.9 | 2.99 | 26.3 | 23.1 | 4.1 |  |  |  |
| COc1cc2c(cc1C(C)NCCCCc1ccccc1)CCC(C)(C)O2 (stereo not drawn) | 90.6 | 5.28 | 1340 | 3.94 |  | 1.84 | 2.87 | 0.57 | 5.03 | 9.3 |  |  |  |
| COc1cc2c(cc1C(C)NC(=O)Cc1ccccc1)C=CC(C)(C)O2 (stereo not drawn) | 7.69 | 86.5 | 31000 | 2.79 |  | 103 | 0.83 | 53.8 | 44.7 | 1.6 |  |  |  |
| COc1cc2c(cc1C(C)NCc1ccccc1)CCC(C)(C)O2 (stereo not drawn) | 270 | 15.3 | 1510 | 10.1 |  | 4.98 | 3.08 | 3.7 | 13.3 | 4.1 |  |  |  |
| O=C(Cn1ccnc1[N+](=O)[O-])NCc1ccccc1 [BENZNIDAZOLE] |  |  |  |  |  |  |  |  |  |  |  | 1570 |  |
| CCCCCCCCCCCCCCCCOP(=O)([O-])OCC[N+](C)(C)C [MILTEFOSINE] |  |  |  |  |  |  |  |  |  |  |  |  | 361 |
| COc1cc2c(cc1C(C)OC/C=C/c1ccccc1)C=CC(C)(C)O2 (stereo not drawn) | 0.86 | 64.4 |  |  |  | 94.7 | 0.68 | 23 | 73 | 2.8 |  |  |  |
| COc1cc2c(cc1C(C)NC(=O)c1ccccc1)C=CC(C)(C)O2 (stereo not drawn) | 8.61 | 34.8 | 11500 | 3.01 |  | 23.4 | 1.45 | 26.3 | 36.8 | 1.3 |  |  |  |
| COc1cc2c(cc1C(C)NCCCc1ccccc1)CCC(C)(C)O2 (stereo not drawn) | 129 | 2.63 | 2130 | 1.23 |  | 2.27 | 1.15 |  | 5.35 |  |  |  |  |
